Bioassay records deposited in PubChem by several laboratories.
MEKK2 WT-MEK5: raises or lowers MEK5 binding to wildtype human MEKK2 PB1 domain. binding response (% of control), % at 10 µM. bead flow cytometry, Alexa488-MEK5 binding to MEKK2 WT; actives lie on both sides. Q9Y2U5. AID 1531. actives 1.1% (n = 290,000); in the data active = binding response below about 67% or above about 130%
MEKK2mut PB1 HTS: signal of MEK5 binding to mutant human MEKK2 PB1 domain | actives 0.35% (n = 290,000) | AID 1530 | percent response, % at 10 µM | bead flow cytometry, Alexa488-MEK5 binding to MEKK2 mutant; in the data active = percent response above about 24%, passing the limit was not always enough
GSK3 alpha inh: human GSK-3 alpha kinase inhibition. P49840. ADP-Glo luminescence, 60 min. inhibition, % at 10 µM. actives 0.1% (n = 320,000). AID 2650;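 active = more than half of replicates show inhibition above 20%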;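 note: GST-tagged GSK-3 alpha with peptide substrate and 25 µM ATP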
GSK3beta inhib: human GSK3beta kinase inhibition; activity score (negative = inhibition), % at 10 µM; GST-GSK3beta kinase, ADP-Glo luminescence, 60 min; hits give low values; P49841; actives 0.038% (n = 300,000);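 active = more than half of replicate wells score below -50%, meaning over 50% inhibition versus plate controls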
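Test system: GST-tagged human GSK3beta kinase, cell-free; evaluation: activity score scaled between in-plate DMSO and GW8510 controls; measured by: ADP-Glo luminescence; incubation: 60 min reaction, RT; benchmarks: DMSO and 20 µM GW8510; reagent: peptide substrate plus 25 µM ATP (final); medium: Tris/MgCl2 kinase buffer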
MEKK3 PB1 HTS: MEKK3-MEK5 PB1 interaction, increase or decrease. AID 1529. binding response (% of control), % at 10 µM. actives 1.4% (n = 290,000). bead-based flow cytometry, Alexa488-MEK5 binding to MEKK3; actives lie on both sides; 0 = blocked by unlabeled MEK5, 100 = vehicle;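 active = binding response more than 3 SD above or below the average of its plate-row segment, actives on both sides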;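 note: Alexa488 bead fluorescence after subtracting the streptavidin-only scavenger bead signal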
STK33 kinase inh: inhibitors of human STK33 kinase; Q9BYT3; purified STK33, MBP phosphorylation, ADP-Glo luminescence; inhibition, % at 10 µM; actives 0.073% (n = 320,000);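 active = inhibition at or above 25%, using the most active replicate where run in duplicate; inactive = inhibition below 25%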
Target sequence (Q9BYT3 whole entry, looked up): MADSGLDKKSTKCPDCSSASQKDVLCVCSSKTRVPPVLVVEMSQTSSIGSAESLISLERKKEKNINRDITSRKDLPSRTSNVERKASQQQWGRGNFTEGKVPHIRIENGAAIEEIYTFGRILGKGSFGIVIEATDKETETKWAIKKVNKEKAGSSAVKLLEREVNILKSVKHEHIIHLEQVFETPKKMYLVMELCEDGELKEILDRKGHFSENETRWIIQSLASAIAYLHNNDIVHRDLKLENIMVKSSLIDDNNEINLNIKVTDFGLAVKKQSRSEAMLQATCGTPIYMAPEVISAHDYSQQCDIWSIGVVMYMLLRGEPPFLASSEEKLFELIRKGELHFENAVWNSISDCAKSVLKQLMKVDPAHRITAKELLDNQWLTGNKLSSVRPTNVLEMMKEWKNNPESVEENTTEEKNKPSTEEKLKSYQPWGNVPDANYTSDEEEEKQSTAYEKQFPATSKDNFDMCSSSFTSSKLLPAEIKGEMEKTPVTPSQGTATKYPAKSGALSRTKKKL
Numbers stand for hits; 0 = inactive; - = not tested or not shown; [ ] = dose if it differs, or a comment. Only some compounds are listed: those with a hit (about 2.1% of all), similar ones and a draw of the others.

SMILES	MEKK2 WT-MEK5	MEKK2mut PB1 HTS	GSK3 alpha inh	GSK3beta inhib	MEKK3 PB1 HTS	STK33 kinase inh
Cc1[nH]c2ccccc2c1/C=N/Nc1ccc(F)cc1F	0.0	0	0	-	0	0
CCCN(CC(=O)Nc1ccccc1C)C(=O)Cc1cccs1	-	-	0	-	-	0
CCc1ccc(CN(Cc2cccnc2)C(=O)/C=C/c2ccc(OC)cc2)cc1	138.0	32.0	0	0	0	0
C=CCNC(=O)/C(C#N)=C/c1ccccc1[N+](=O)[O-]	4.0	0	0	0	0	0
COc1ccc(C2CC(c3cccs3)=NN2C(=O)CSc2nc3ccccc3o2)cc1 (stereo not given)	0	0	0	0	0	0
Cc1ccc(C(=O)CSc2nnc3c4ccccc4nc(C(C)(C)C)n23)cc1	0	0	0	0	0	0
CCOC(=O)c1c(NC(=O)COc2ccccc2C#N)sc2c1CC(C)(C)NC2(C)C	134	0	0	0	0	0
Cc1[nH]c2ccccc2c1/C=N/Nc1ccc([N+](=O)[O-])cc1	24	0	0	0	0	0
CN1/C(=C/C2CC(=O)NC2=O)C(C)(C)c2ccccc21 (stereo not given)	0	0	65	-	0	0
COc1ccc(-c2nc(C#N)c(N3CCN(c4cccc(Cl)c4)CC3)o2)cc1OC	0	0	0	0	0	0
Cc1ccc(C(=O)c2oc3ccc(Cl)cc3c2NC(=O)CN2CCN(C)CC2)cc1	160	0	0	0	0	0
CN1CCN(c2ccc(NC(=O)c3ccc(-c4cccc([N+](=O)[O-])c4)o3)cc2)CC1	0	0	0	0	0	35.8
CCC(Sc1ccc2nnc(CCNS(=O)(=O)c3ccc(OC)cc3)n2n1)C(=O)OC (stereo not given)	0	0	0	0	0	0
O=C(CN1CCN(c2ccccn2)CC1)Nc1cccc(Br)c1	0	0	0	0	0	0
CN1CCN(c2ccccc2NC(=O)c2ccc(-c3ccccc3[N+](=O)[O-])o2)CC1	135.0	0	0	0	0	0
CSc1cccc(CN2CCN(CCc3ccccc3)C(CCO)C2)c1 (stereo not given)	0	0	0	0	0	0
CC(=O)N1CCc2cc(Br)cc(S(=O)(=O)N3CCc4ccccc43)c21	0	0	0	0	0	0
CCOC(=O)CSc1ccc2nnc(-c3cccs3)n2n1	0	0	61.0	-61.1	0	0
CC(C(=O)Nc1ccc(OCc2ccccc2)cc1)N1CCCC1 (stereo not given)	0	0	0	0	0	0
O=C(Nc1ccsc1C(=O)NC1CC1)c1ccccc1	0	0	64	0	0	0
Cc1cc[n+](CC[n+]2ccc(C)cc2)cc1	-	-	0	0	-	0
CCOc1ccc(CCN2C(=O)C(=O)N([C@H](CCCN(C)Cc3ccccc3)CNCc3ccccc3)C[C@@H]2C(C)C)cc1	0	0	-	0	0	-
Cc1nn(Cc2ccccc2)c(Cl)c1/C=N/NC(=O)c1cccnc1	0	0	0	0	0	0
CCN(CC)c1ccc2cc(C=O)c(=O)oc2c1	0	0	0	0	0	0
COc1cccc(C(=O)COC(=O)C2CC(=O)N(c3ccc(Oc4ccccc4OC)cc3)C2)c1 (stereo not given)	0	0	0	0	0	0
SMILES	MEKK2 WT-MEK5	MEKK2mut PB1 HTS	GSK3 alpha inh	GSK3beta inhib	MEKK3 PB1 HTS	STK33 kinase inh
Cc1ccc(NC(=O)COC(=O)CC2CC3CCC2C3)cc1S(=O)(=O)N1CCOCC1 (stereo not given)	-	-	0	-	-	0
COc1cccc2sc(N(CCN(C)C)C(=O)c3ccc4c(c3)CCCC4)nc12	0	0	0	0	0	0
O=C1N=c2ccccc2=C1c1sc(=S)n(NC(=O)c2cccc(O)c2)c1O	0	0	-	0	0	-
C#CCOCCOCCOCCNc1nc(N2CCN(C(=O)CCCCCCCCCCNC(=O)[C@H]([C@@H](C)CC)n3cc(CCCCN=C(N)N)nn3)CC2)nc(N2CCN(C(=O)CCCCCCCCCCNC(=O)[C@H](CCCN=C(N)N)n3cc(C[C@@H](C)CC)nn3)CC2)n1	-	-	0	-	-	31
Cc1ccc(-c2csc3nc4c5ccccc5c(NCCCN(C)C)nn4c(=O)c23)cc1	195.0	65.0	0	0	0	0
Cc1c(/C=C/C(=O)c2ccc(O)cc2)cnn1C	0	0	0	0	0	28.9
C#CCOCCOCCOCCNc1nc(N2CCN(C(=O)CCCCCCCCCCNC(=O)[C@H](CCCN=C(N)N)n3cc(C[C@@H](C)CC)nn3)CC2)nc(N2CCN(C(=O)CCCCCCCCCCNC(=O)[C@@H]([C@H](C)CC)n3cc(CCCCCN)nn3)CC2)n1	-	-	0	-	-	27
COc1ccc(/C=C/C(=O)NCc2cccnc2)cc1	0	0	0	0	0	0
Cc1ccc(CNCCCSc2ncccn2)cc1	0	0	0	0	0	0
C#CCn1cc[n+](CC(=O)N(C)C)c1	0	0	0	0	0	0
Oc1ccc2ccccc2c1C=Nc1cc(C(F)(F)F)ccc1N1CCCC1	6.0	0	-	0	0	0
O=C(Nc1ccc(NC(=O)c2ccccc2Cl)cc1)c1cccnc1	53.0[inhibitor]	0	0	0	39.0[inhibitor]	0
COc1ccccc1NC(=O)C12CC3CC(C1)CC(c1ccc(C)cc1)(C3)C2	0	0	0	0	0	0
CN1CCN(C(c2ccc(Cl)cc2)c2cc(Cl)c3cccnc3c2O)CC1 (stereo not given)	137	28	0	0	0	0
COc1ccc(-c2ncncc2-c2ccc(OC)c(OC)c2)c(O)c1	0	0	51.9	0	0	0
COc1ccc(CN2CCOCCOCCOCCOCC2)cc1	-3.0	0	0	0	0	0
O=C(CCNC(=O)c1ccccc1)N=Nc1c(O)[nH]c2ccccc12	0	94	0	0	0	0
CNS(=O)(=O)c1ccc(C(C)(C)C)cc1	0	0	0	0	0	0
Cc1c(/C=N/NC(=O)c2cccnc2)c2ccccc2n1Cc1ccccc1	62[inhibitor]	110	0	0	0	0
COc1cc(/C=N/NC(=O)c2sc(N)c(C#N)c2C)ccc1O	0	0	65	0	0	0
COc1ccc(-n2c(SCCNCCO)nc3sc4c(c3c2=O)CCCC4)cc1	144	24	0	-	0	0
O=C(O)c1ccc(N2C(=O)C3C4c5ccccc5C(Br)(c5ccccc54)C3C2=O)cc1 (stereo not given)	0	0	0	0	0	0
O=C(NCC(=O)N1CCN(S(=O)(=O)c2ccc3c(c2)OCCO3)CC1)c1ccccc1Cl	-	-	0	-	-	0
